In article PMC9421316 (Heliyon, 2022):
Where two headings read alike, the source gives them in different places. Ends that are not written are not given here.

Tests used:
[1] = diluted WSS from periodontally healthy individuals, HPLC, ref McDonald et al. 8, cited from earlier work
[2] = cited from earlier work
[3] = assay type: in vitro ADME, human; conditions: for % BD (mean ± S.D.): all groups and time points
[4] = Degradation mode of histatins in pooled 1:10 diluted WSS, cationic PAGE; assay type: in vitro ADME, human; conditions: 100 μg/mL, 37 °C
Method in brief: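 Unstimulated whole saliva from adolescents (n = 8/group: spastic CP with gingivitis, no CP/no gingivitis, no CP with gingivitis) was held on ice ≤3 h, spun at 1,500×g for 2 min then 14,000×g for 20 min at 4 °C, and the supernatant stored at -80 °C. Supernatant was diluted 1:10 in distilled water and pooled by group. Synthetic histatin 1 or 5 (final 100 μg/mL) was incubated at 37 °C for 0–48 h, with aliquots boiled 5 min. Samples were dried, desalted, and run on 20% cationic PAGE; band intensity was compared with time zero.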

Question: With “DSHEKRHHGYRRKFHEKHHSHREFPFYGDYGSNYLYDN [histatin 1]” as the sequence, how does the intact protein degraded ([1]; 0.5 h) read?
Answer: The intact protein degraded was 28%.

Question: What about the intact protein degraded ([1]; 2 h) of the same sequence?
Answer: The intact protein degraded was 83%.

Question: What about the “histatin 1 degraded” value ([2]; 1.5 h of incubation with WSS) of the same sequence?
Answer: Its value is “approximately 50%”.

Question: And the “time after which totally degraded” value ([2]; incubation with WSS)?
Answer: Its value is 40 h.

Question: And the “speed of degradation, G1 relative to G2 and G3” value ([3]; during a 48 h interval, 1:10 diluted WSS)?
Answer: The value was 1.78 times.

Question: What about the remaining at 48 h, 100 μg/mL ([3]; human, individual whole saliva supernatant (WSS) diluted 1:10) of the same sequence?
Answer: The remaining at 48 h, 100 μg/mL was 56%.

Question: What about the metabolised at 4 h, 100 μg/mL ([3]; human, whole saliva supernatant (WSS) diluted 1:10, reduction in band density, G2 and G3 (stated together), 1:10 diluted WSS, 37 °C, printed as after 4 h of incubation) of the same sequence?
Answer: Its metabolised at 4 h, 100 μg/mL is about 14%.

Question: What about the “% BD (mean ± S.D.)” value ([3]; saliva of female subjects, 1:10 diluted WSS) of the same sequence?
Answer: Its value is 79.3 ± 23.6%.

Question: What about the “% BD (mean ± S.D.)” value ([3]; saliva of male subjects, 1:10 diluted WSS) of the same sequence?
Answer: Its value is 77.6 ± 20.9%.

Question: What about the “time after which degradation fragments were observed on cationic PAGE” value ([4]; pooled G2 WSS diluted 1:10) of the same sequence?
Answer: Its value is 8 h.

Question: And the “time after which degradation fragments were observed on cationic PAGE” value ([4]; pooled G3 WSS diluted 1:10)?
Answer: The value was 8 h.
